Assay results as given in ChEMBL document CHEMBL1152445, “Modulation of multidrug resistance protein 1 (MRP1/ABCC1)-mediated multidrug resistance by bivalent apigenin homodimers and their derivatives” (J Med Chem, 2009).
The source made the active and inactive calls. The rule behind the calls is not given here.

Legend:
[1] = target: ATP-binding cassette sub-family C member 2 (Homo sapiens, UniProt Q92887); assay: Inhibition of MRP2
[2] = Cytotoxicity against human 2008/P cells at 0.5 uM after 5 days by MTS assay; format: cell-based; details: 120 h
[3] = Cytotoxicity against human 2008/MRP1 cells at 0.5 uM by MTS assay; format: cell-based; details: 2008/mrp1, 0.5 µM
[4] = Cytotoxicity against human 2008/P cells after 5 days by MTS assay; format: cell-based; details: 120 h
[5] = Cytotoxicity against human 2008/MRP1 cells after 5 days by MTS assay; format: cell-based; details: 2008/MRP1, 120 h
Homo sapiens = species on record: Homo sapiens; assay: Increase in doxorubicin accumulation in doxorubicin-co-incubated human 2008/P cells at 3 uM after 120 mins by spectrofluorimetry; format: functional
Summary of the method: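 5 × 10^5 cells of the parental ovarian line incubated 120 min at 37 °C with 20 μM doxorubicin plus 3 μM modulator, 0.3% DMSO as vehicle control. Cells washed twice with cold PBS pH 7.4 and lysed in 0.75 M HCl/0.2% Triton X-100 in isopropanol, then 20 min at 37 °C. Supernatant fluorescence read at ex 460/em 610 nm. Duplicate, three repeats, mean ± SEM.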

[6] = target: T1, Multidrug resistance-associated protein 1 (Homo sapiens, UniProt P33527); assay: Reversal of MRP1-mediated doxorubicin resistance in doxorubicin co-incubated human 2008/MRP1 cells assessed as increase in doxorubicin accumulation at 3 uM after 120 mins by spectrofluorimetry relative to control; format: cell-based; details: 2008/mrp1, 2 h
[7] = target: T1, Multidrug resistance-associated protein 1; assay: Reversal of MRP1-mediated doxorubicin resistance in doxorubicin co-incubated human 2008/MRP1 cells assessed as effect on doxorubicin accumulation at […] after 120 mins by spectrofluorimetry; format: cell-based; details: 2008/mrp1, 2 h
Mus musculus = assay: Potentiation of vincristine-efficacy in nude mouse model assessed as regression of tumor volume at 8 mg/kg in presence of 0.5 mg/kg vincristine; format: functional
[8] = target: T1, Multidrug resistance-associated protein 1; assay: Reversal of MRP1-mediated doxorubicin resistance in human 2008/MRP1 cells assessed as ratio of doxorubicin IC50 to doxorubicin IC50 in presence of compound at 0.5 uM; format: cell-based; details: 2008/mrp1, 0.5 µM
[9] = Anticancer activity against human 2008/P cells after 5 days by MTS assay; format: functional, cell-based; details: 120 h
[10] = Anticancer activity against human 2008/MRP1 cells after 5 days by MTS assay; format: functional, cell-based; details: 2008/MRP1, 120 h
[11] = Selectivity ratio of IC50 for human 2008/MRP1 cells to IC50 for human 2008/P cells; format: functional
Summary of the method: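 Ratio of doxorubicin or etoposide IC50 in the MRP1 transfectant to IC50 in the parental line. Both IC50 values come from the 5-day MTS proliferation assay without modulator.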

T1 sequence (P33527 whole entry): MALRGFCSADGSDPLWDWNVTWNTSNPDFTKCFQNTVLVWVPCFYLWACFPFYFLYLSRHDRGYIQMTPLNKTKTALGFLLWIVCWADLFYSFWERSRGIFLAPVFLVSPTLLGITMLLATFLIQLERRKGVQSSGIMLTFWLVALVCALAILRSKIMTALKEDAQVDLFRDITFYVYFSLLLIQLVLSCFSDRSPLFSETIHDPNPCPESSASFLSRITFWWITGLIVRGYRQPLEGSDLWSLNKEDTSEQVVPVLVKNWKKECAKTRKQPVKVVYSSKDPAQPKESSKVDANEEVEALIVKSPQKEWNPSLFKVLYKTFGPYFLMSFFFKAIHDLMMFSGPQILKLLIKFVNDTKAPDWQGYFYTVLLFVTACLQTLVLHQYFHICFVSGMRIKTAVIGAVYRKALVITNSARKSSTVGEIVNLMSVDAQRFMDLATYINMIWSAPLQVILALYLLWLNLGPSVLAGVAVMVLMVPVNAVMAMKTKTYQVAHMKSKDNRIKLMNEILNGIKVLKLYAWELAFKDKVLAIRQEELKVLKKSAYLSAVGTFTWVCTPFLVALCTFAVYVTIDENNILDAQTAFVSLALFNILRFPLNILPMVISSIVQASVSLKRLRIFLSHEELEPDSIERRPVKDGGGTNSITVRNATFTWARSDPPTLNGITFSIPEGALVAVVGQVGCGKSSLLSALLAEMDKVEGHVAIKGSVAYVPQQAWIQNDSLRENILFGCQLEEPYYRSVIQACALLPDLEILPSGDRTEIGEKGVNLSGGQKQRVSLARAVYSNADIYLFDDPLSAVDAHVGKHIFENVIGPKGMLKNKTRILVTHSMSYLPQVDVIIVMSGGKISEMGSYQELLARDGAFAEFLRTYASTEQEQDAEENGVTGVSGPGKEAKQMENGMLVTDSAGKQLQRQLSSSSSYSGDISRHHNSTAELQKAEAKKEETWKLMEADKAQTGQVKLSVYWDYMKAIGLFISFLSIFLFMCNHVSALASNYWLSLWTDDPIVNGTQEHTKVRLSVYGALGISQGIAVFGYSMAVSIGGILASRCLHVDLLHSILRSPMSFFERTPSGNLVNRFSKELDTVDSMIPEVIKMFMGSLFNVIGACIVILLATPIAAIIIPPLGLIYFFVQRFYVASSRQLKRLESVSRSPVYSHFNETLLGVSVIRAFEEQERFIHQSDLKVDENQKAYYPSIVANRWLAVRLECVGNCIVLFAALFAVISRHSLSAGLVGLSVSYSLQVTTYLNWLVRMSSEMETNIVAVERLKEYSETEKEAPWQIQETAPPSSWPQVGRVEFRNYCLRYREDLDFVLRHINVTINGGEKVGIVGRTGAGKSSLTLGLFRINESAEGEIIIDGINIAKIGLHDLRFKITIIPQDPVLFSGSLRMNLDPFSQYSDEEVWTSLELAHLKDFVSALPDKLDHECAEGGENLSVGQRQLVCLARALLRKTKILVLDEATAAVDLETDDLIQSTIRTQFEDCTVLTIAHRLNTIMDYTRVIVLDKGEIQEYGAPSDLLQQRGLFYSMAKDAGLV
Sequence of ATP-binding cassette sub-family C member 2 (Q92887 whole entry): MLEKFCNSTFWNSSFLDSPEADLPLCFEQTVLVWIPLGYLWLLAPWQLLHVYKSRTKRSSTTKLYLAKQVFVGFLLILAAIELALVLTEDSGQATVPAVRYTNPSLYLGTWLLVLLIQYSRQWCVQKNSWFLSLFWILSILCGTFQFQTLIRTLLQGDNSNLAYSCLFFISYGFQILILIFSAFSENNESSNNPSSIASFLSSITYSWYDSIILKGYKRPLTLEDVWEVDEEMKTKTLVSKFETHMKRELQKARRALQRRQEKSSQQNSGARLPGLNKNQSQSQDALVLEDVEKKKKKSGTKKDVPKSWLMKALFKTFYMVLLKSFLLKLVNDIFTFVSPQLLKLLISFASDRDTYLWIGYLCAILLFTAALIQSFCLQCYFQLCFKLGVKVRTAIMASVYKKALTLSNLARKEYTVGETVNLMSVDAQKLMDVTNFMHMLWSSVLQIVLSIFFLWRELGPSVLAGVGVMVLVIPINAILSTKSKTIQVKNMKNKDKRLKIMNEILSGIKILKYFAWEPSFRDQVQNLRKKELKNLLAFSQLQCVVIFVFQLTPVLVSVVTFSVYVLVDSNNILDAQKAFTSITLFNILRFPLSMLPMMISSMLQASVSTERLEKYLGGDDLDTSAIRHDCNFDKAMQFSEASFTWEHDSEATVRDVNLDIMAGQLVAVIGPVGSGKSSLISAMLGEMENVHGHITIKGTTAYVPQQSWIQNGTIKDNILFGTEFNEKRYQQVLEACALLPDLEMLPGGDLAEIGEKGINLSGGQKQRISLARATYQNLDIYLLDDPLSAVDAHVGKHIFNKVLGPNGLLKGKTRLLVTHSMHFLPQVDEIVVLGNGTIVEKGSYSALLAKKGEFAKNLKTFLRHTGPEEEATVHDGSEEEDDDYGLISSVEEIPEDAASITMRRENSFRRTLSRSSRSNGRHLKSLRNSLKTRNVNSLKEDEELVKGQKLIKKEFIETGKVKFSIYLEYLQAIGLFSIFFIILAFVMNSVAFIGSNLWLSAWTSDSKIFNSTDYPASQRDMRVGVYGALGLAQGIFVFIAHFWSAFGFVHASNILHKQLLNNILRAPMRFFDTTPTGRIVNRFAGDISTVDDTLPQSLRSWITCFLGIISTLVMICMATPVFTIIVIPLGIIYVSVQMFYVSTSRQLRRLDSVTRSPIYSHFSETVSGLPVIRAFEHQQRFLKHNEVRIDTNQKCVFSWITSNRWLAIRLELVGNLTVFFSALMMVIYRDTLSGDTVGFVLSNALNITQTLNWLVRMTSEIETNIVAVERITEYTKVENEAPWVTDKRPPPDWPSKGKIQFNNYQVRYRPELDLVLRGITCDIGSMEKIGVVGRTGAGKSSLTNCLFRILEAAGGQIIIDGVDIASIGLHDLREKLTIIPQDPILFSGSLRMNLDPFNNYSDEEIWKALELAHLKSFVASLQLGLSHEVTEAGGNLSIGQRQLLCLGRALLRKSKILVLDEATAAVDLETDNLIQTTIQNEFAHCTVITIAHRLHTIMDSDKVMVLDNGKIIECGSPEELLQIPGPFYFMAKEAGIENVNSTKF

Row | Compound | Activity [2] | Activity [3] | IC50 [4] | IC50 [5] | further results
1 | O=c1c(O)c(-c2cc(O)c(O)c(O)c2)oc2cc(O)cc(O)c12 [MYRICETIN] | – | – | – | – | IC50 [1]: 22 µM
2 | CCc1ccc2oc(-c3ccc(OCCOCCOCCOCCOCCOc4ccc(-c5cc(=O)c6cc(CC)ccc6o5)cc4)cc3)cc(=O)c2c1 | Non-toxic | Non-toxic | 62.6 µM | 46.1 µM | –
3 | Cc1ccc2c(=O)cc(-c3ccc(OCCOCCOCCOCCOCCOCCOc4ccc(-c5cc(=O)c6ccc(C)cc6o5)cc4)cc3)oc2c1 | Non-toxic | Non-toxic | 6.1 µM | 10.2 µM | –
4 | CCc1ccc2oc(-c3ccc(OCCOCCOCCOCCOCCOCCOc4ccc(-c5cc(=O)c6cc(CC)ccc6o5)cc4)cc3)cc(=O)c2c1 | Non-toxic | Non-toxic | > 96 µM | 76.2 µM | –
5 | CN(C)C(=O)CCSC(SCCC(=O)O)c1cccc(/C=C/c2ccc3ccc(Cl)cc3n2)c1 (centres undefined) | – | – | – | – | Activity (Homo sapiens): inactive
6 | O=c1cc(-c2ccc(OCCOCCOCCOc3ccc(-c4cc(=O)c5c(O)cc(O)cc5o4)cc3)cc2)oc2cc(O)cc(O)c12 | – | – | > 100 µM | > 100 µM | –
7 | O=c1cc(-c2ccc(OCCOCCOCCOCCOc3ccc(-c4cc(=O)c5ccccc5o4)cc3)cc2)oc2ccccc12 | – | – | > 100 µM | > 93 µM | –
8 | Cc1ccc2oc(-c3ccc(OCCOCCOCCOCCOCCOc4ccc(-c5cc(=O)c6cc(C)ccc6o5)cc4)cc3)cc(=O)c2c1 | Non-toxic | Non-toxic | > 100 µM | > 100 µM | Activity (Homo sapiens): Active
9 | CCCN(CCC)S(=O)(=O)c1ccc(C(=O)O)cc1 [PROBENECID] | – | – | – | – | Activity (Homo sapiens): inactive; Activity [6]: Not Active; Activity [7]: Not Active
10 | COc1ccc(CCN(C)CCCC(C#N)(c2ccc(OC)c(OC)c2)C(C)C)cc1OC (centres undefined) | – | – | – | – | Activity (Homo sapiens): inactive
11 | O=c1cc(-c2ccc(OCCOCCOCCOCCOCCOCCOc3ccc(-c4cc(=O)c5ccc(F)cc5o4)cc3)cc2)oc2cc(F)ccc12 | Non-toxic | Non-toxic | 4.4 µM | 5.2 µM | –
12 | Cc1onc2c1c(=O)n([C@H]1CCC[C@@H](CNC(=O)c3ccccc3)C1)c1cccc(Cl)c21 | – | – | – | – | Activity (Mus musculus): 63%
13 | O=c1cc(-c2ccc(OCCOCCOCCOCCOCCOc3ccc(-c4cc(=O)c5ccc(F)cc5o4)cc3)cc2)oc2cc(F)ccc12 | Non-toxic | Non-toxic | 17.5 µM | 8.9 µM | –
14 | Cc1c(-c2ccc(OCCOCCOCCOCCOCCOCCOc3ccc(-c4oc5ccccc5c(=O)c4C)cc3)cc2)oc2ccccc2c1=O | Non-toxic | Non-toxic | – | – | –
15 | O=c1cc(-c2ccc(OCCOCCOCCOCCOCCOCCOc3ccc(-c4cc(=O)c5ccccc5o4)cc3)cc2)oc2ccccc12 | Non-toxic | Non-toxic | 3.7 µM | 2.8 µM | Activity [8]: 7.8
16 | COc1cccc2c1C(=O)c1c(O)c3c(c(O)c1C2=O)C[C@@](O)(C(=O)CO)C[C@@H]3O[C@H]1C[C@H](N)[C@H](O)[C@H](C)O1 [DOXORUBICIN] | – | – | – | – | IC50 [9]: 0.063 µM; IC50 [10]: 0.577 µM; Ratio IC50 [11]: 9.2
17 | Cc1c(-c2ccc(OCCOCCOCCOCCOCCOc3ccc(-c4oc5ccccc5c(=O)c4C)cc3)cc2)oc2ccccc2c1=O | Non-toxic | Non-toxic | – | – | –
18 | Cc1ccc2c(=O)cc(-c3ccc(OCCOCCOCCOCCOCCOc4ccc(-c5cc(=O)c6ccc(C)cc6o5)cc4)cc3)oc2c1 | Non-toxic | Non-toxic | 60.6 µM | 53.3 µM | –
19 | O=c1cc(-c2ccc(OCCOCCOCCOCCOCCOCCOCCOCCOc3ccc(-c4cc(=O)c5ccccc5o4)cc3)cc2)oc2ccccc12 | Non-toxic | Non-toxic | – | – | –
20 | O=c1cc(-c2ccc(OCCOCCOCCOCCOc3ccc(-c4cc(=O)c5c(O)cc(O)cc5o4)cc3)cc2)oc2cc(O)cc(O)c12 | – | – | > 100 µM | > 100 µM | –
21 | Cc1ccc2oc(-c3ccc(OCCOCCOCCOCCOCCOCCOc4ccc(-c5cc(=O)c6cc(C)ccc6o5)cc4)cc3)cc(=O)c2c1 | Non-toxic | Non-toxic | > 100 µM | > 100 µM | –
22 | CCc1ccc2oc(-c3ccc(OCCOCCOCCOCCOc4ccc(-c5cc(=O)c6cc(CC)ccc6o5)cc4)cc3)cc(=O)c2c1 | Non-toxic | Non-toxic | 77.7 µM | 69.5 µM | –
23 | Cc1ccc2oc(-c3ccc(OCCOCCOCCOCCOc4ccc(-c5cc(=O)c6cc(C)ccc6o5)cc4)cc3)cc(=O)c2c1 | Non-toxic | Non-toxic | > 100 µM | > 77 µM | –
24 | O=c1cc(-c2ccc(OCCOCCOCCOCCOCCOCCOCCOCCOCCOCCOCCOCCOCCOc3ccc(-c4cc(=O)c5ccccc5o4)cc3)cc2)oc2ccccc12 | Non-toxic | Non-toxic | – | – | –
25 | O=c1cc(-c2ccc(OCCOCCOCCOCCOCCOCCOCCOc3ccc(-c4cc(=O)c5ccccc5o4)cc3)cc2)oc2ccccc12 | Non-toxic | Non-toxic | – | – | –
26 | Cc1ccc2c(=O)cc(-c3ccc(OCCOCCOCCOCCOc4ccc(-c5cc(=O)c6ccc(C)cc6o5)cc4)cc3)oc2c1 | Non-toxic | Non-toxic | > 100 µM | > 100 µM | –
27 | O=c1cc(-c2ccc(OCCOCCOCCOCCOCCOCCOCCOCCOCCOc3ccc(-c4cc(=O)c5ccccc5o4)cc3)cc2)oc2ccccc12 | Non-toxic | Non-toxic | – | – | –
28 | O=c1cc(-c2ccc(OCCOCCOCCOCCOCCOCCOCCOc3ccc(-c4cc(=O)c5c(O)cc(O)cc5o4)cc3)cc2)oc2cc(O)cc(O)c12 | – | – | – | – | Activity [8]: 1.5
